Laboratory results as given in ChEMBL document CHEMBL4038305, “Benzoxaborole Antimalarial Agents. Part 5. Lead Optimization of Novel Amide Pyrazinyloxy Benzoxaboroles and Identification of a Preclinical Candidate” (J Med Chem, 2017).
pIC50: −log10 of the molar value.

How the values were obtained:
[1] = test system: Plasmodium berghei; test: Antimalarial activity against Plasmodium berghei infected in Swiss Webster mouse assessed as mouse survival rate at 3 mg/kg administered once daily via oral gavage for 4 consecutive days beginning 1 hr after infection measured on day 4 post infection relative to control; type: functional
Method in brief: (§1)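 P. berghei-infected erythrocytes taken from a previously infected mouse were injected intraperitoneally. Oral dosing, once daily for 4 consecutive days, began 1 h after infection, in polyethylene glycol 300/propylene glycol/water (55/25/20 by weight). Chloroquine at 30 mg/kg was the positive control, with a vehicle-only group. Percent survival was recorded daily from day 4 to day 20.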

[2] = test system: Plasmodium berghei; test: Antimalarial activity against Plasmodium berghei infected in Swiss Webster mouse assessed as mouse survival rate at 3 mg/kg administered once daily via oral gavage for 4 consecutive days beginning 1 hr after infection measured on day 5 post infection relative to control; type: functional; method in brief: as §1
[3] = test system: Plasmodium berghei; test: Antimalarial activity against Plasmodium berghei infected in Swiss Webster mouse assessed as mouse survival rate at 3 mg/kg administered once daily via oral gavage for 4 consecutive days beginning 1 hr after infection measured on day 7 post infection relative to control; type: functional; method in brief: as §1
[4] = Cmax in Sprague-Dawley rat plasma at 5 mg/kg, po via gavage by HPLC/MS analysis; type: ADME, organism-based; set-up: dose 5 mg/kg, route oral
Method in brief: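 Female CD-1 mice, male SD rats and beagle dogs received 5 mg/kg either iv or by oral gavage. Vehicle was PEG 300/propylene glycol/water (55/25/20, pH 6). Blood was sampled and drug measured by HPLC-MS/MS.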

[5] = Volume of distribution at steady state in Sprague-Dawley rat at 5 mg/kg, iv by HPLC/MS analysis; type: ADME, organism-based; settings: in vivo, read-out: Vdss
[6] = test system: Plasmodium berghei; test: Antimalarial activity against Plasmodium berghei infected in Swiss Webster mouse assessed as mouse survival rate at 3.7 mg/kg administered once daily via oral gavage for 4 consecutive days beginning 1 hr after infection measured on day 8 post infection relative to control; type: functional; method in brief: as §1
[7] = test system: Plasmodium falciparum; test: Antimalarial activity against Plasmodium falciparum 7G8 infected in human erythrocytes assessed as reduction in [3H]-hypoxanthine incorporation preincubated for 24 hrs followed by [3H]-hypoxanthine addition measured after 24 hrs by scintillation counting method; type: functional, cell-based
[8] = test system: Plasmodium falciparum; test: Antimalarial activity against intraerythrocytic stage of Plasmodium falciparum assessed as time required to clear 99.9% of initial parasite population at 100 times IC50 preincubated for 24 hrs followed by [3H]-hypoxanthine addition measured after 24 hrs by scintillation counting method; type: functional
Method in brief: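 In vitro P. falciparum parasite reduction ratio assay run at 10×, 30× and 100× IC50. Derived parameters: lag phase (time to maximal killing), PRR (parasites killed per life cycle) and PCT99.9% (time to clear 99.9% of the initial parasite population).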

[9] = test system: Salmonella typhimurium; test: Genotoxicity in Salmonella typhimurium TA100 assessed as number of revertants per plate at 15 ug/plate in absence of rat liver S9 fraction by Ames test (reference value: 154 +/- 9); type: toxicity; settings: salmonella enterica subsp. enterica serovar typhimurium
[10] = test system: Salmonella typhimurium; test: Genotoxicity in Salmonella typhimurium TA100 assessed as number of revertants per plate at 150 ug/plate in absence of rat liver S9 fraction by Ames test (reference value: 154 +/- 9); type: toxicity; settings: salmonella enterica subsp. enterica serovar typhimurium
[11] = test system: Salmonella typhimurium; test: Genotoxicity in Salmonella typhimurium TA100 assessed as number of revertants per plate at 1500 ug/plate in absence of rat liver S9 fraction by Ames test (reference value: 154 +/- 9); type: toxicity; settings: salmonella enterica subsp. enterica serovar typhimurium
[12] = test system: Salmonella typhimurium; test: Genotoxicity in Salmonella typhimurium TA100 assessed as number of revertants per plate at 1.5 ug/plate in presence of rat liver S9 fraction by Ames test (reference value: 141 +/- 1); type: toxicity; settings: salmonella enterica subsp. enterica serovar typhimurium
[13] = test system: Salmonella typhimurium; test: Genotoxicity in Salmonella typhimurium TA100 assessed as number of revertants per plate at 50 ug/plate in presence of rat liver S9 fraction by Ames test (reference value: 141 +/- 1); type: toxicity; settings: salmonella enterica subsp. enterica serovar typhimurium
[14] = test system: Salmonella typhimurium; test: Genotoxicity in Salmonella typhimurium TA100 assessed as number of revertants per plate at 5000 ug/plate in presence of rat liver S9 fraction by Ames test (reference value: 141 +/- 1); type: toxicity; settings: salmonella enterica subsp. enterica serovar typhimurium
[15] = test system: Salmonella typhimurium; test: Genotoxicity in Salmonella typhimurium TA1535 assessed as number of revertants per plate at 5 ug/plate in presence of rat liver S9 fraction by Ames test (reference value: 10); type: toxicity; settings: salmonella enterica subsp. enterica serovar typhimurium
[16] = test system: Salmonella typhimurium; test: Genotoxicity in Salmonella typhimurium TA1535 assessed as number of revertants per plate at 1500 ug/plate in presence of rat liver S9 fraction by Ames test (reference value: 10); type: toxicity; settings: salmonella enterica subsp. enterica serovar typhimurium
[17] = test system: Salmonella typhimurium; test: Genotoxicity in Salmonella typhimurium TA1537 assessed as number of revertants per plate at 5 ug/plate in absence of rat liver S9 fraction by Ames test (reference value: 19 +/- 9); type: toxicity; settings: salmonella enterica subsp. enterica serovar typhimurium
[18] = test system: Salmonella typhimurium; test: Genotoxicity in Salmonella typhimurium TA1537 assessed as number of revertants per plate at 150 ug/plate in absence of rat liver S9 fraction by Ames test (reference value: 19 +/- 9); type: toxicity; settings: salmonella enterica subsp. enterica serovar typhimurium
[19] = test system: Salmonella typhimurium; test: Genotoxicity in Salmonella typhimurium TA1537 assessed as number of revertants per plate at 1.5 ug/plate in presence of rat liver S9 fraction by Ames test (reference value: 11 +/- 4); type: toxicity; settings: salmonella enterica subsp. enterica serovar typhimurium
[20] = test system: Escherichia coli; test: Genotoxicity in Escherichia coli WP2uvrA assessed as number of revertants per plate at 5 ug/plate in absence of rat liver S9 fraction by Ames test (reference value: 45 +/- 9); type: toxicity
[21] = test system: Escherichia coli; test: Genotoxicity in Escherichia coli WP2uvrA assessed as number of revertants per plate at 150 ug/plate in absence of rat liver S9 fraction by Ames test (reference value: 45 +/- 9); type: toxicity
[22] = test system: Escherichia coli; test: Genotoxicity in Escherichia coli WP2uvrA assessed as number of revertants per plate at 5000 ug/plate in absence of rat liver S9 fraction by Ames test (reference value: 45 +/- 9); type: toxicity
[23] = test system: Escherichia coli; test: Genotoxicity in Escherichia coli WP2uvrA assessed as number of revertants per plate at 5000 ug/plate in presence of rat liver S9 fraction by Ames test (reference value: 42 +/- 6); type: toxicity
[24] = test system: Lymphocyte; test: Genotoxicity in human lymphocytes assessed as increase in frequency of micronucleated cells at 355.15 ug/mL after 3 hrs in absence of rat liver S9 fraction by micronucleus assay (reference value: 0.99%); type: toxicity, cell-based
[25] = test system: Rattus norvegicus; test: Genotoxicity in rat assessed as micronucleated polychromatic erythrocytes in bone marrow at 2000 mg/kg administered via oral gavage measured after 48 hrs post dose by micronucleus assay (reference value: 0.10 +/- 0.01%); type: toxicity, organism-based; settings: in vivo
[26] = AUC in rat at 2000 mg/kg administered via oral gavage; type: ADME, organism-based; settings: in vivo
[27] = test system: Plasmodium berghei; test: Antimalarial activity against Plasmodium berghei infected in Swiss Webster mouse assessed as mouse survival rate at 200 mg/kg administered once daily via oral gavage for 4 consecutive days beginning 1 hr after infection measured on day 17 post infection relative to control; type: functional; method in brief: as §1
[28] = test system: Plasmodium berghei; test: Antimalarial activity against Plasmodium berghei infected in Swiss Webster mouse assessed as mouse survival rate at 11 mg/kg administered once daily via oral gavage for 4 consecutive days beginning 1 hr after infection measured on day 11 post infection relative to control; type: functional
Method in brief: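 Mice given an intraperitoneal injection of P. berghei-infected erythrocytes taken from a previously infected animal. Oral dosing once daily for 4 consecutive days, starting 1 h after infection. Vehicle: polyethylene glycol 300/propylene glycol/water (weight ratio 55/25/20). Percent survival recorded daily from day 4 to day 20. Chloroquine 30 mg/kg and vehicle-only groups served as controls.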

Cc1c(Oc2cnc(C(=O)NC(C)CO)cn2)ccc2c1B(O)OC2 (stereo not drawn)
survival at 3 mg/kg [1]: 100%
survival at 3 mg/kg [2]: 60%
survival at 3 mg/kg [3]: 60%

Cc1c(Oc2cnc(C(=O)N3CC(C)(O)C3)cn2)ccc2c1B(O)OC2
Cmax [4]: 1700 ng/mL
Vd [5]: 0.831 L/kg
survival at 3.7 mg/kg [6]: 0%
pIC50 [7]: 7.46
T99.9% [8]: 30 h
Activity [9]: 126
Activity [10]: 148
Activity [11]: 133
Activity [12]: 150
Activity [13]: 136
Activity [14]: 31
Activity [15]: 16
Activity [16]: 10
Activity [17]: 15
Activity [18]: 15
Activity [19]: 12
Activity [20]: 35
Activity [21]: 56
Activity [22]: 43
Activity [23]: 34
Activity [24]: 0.85%
Activity [25]: 0.1%
AUC [26]: 742 µg·h/mL

CCCC1(O)CN(C(=O)c2cnc(Oc3ccc4c(c3C)B(O)OC4)cn2)C1
survival at 200 mg/kg [27]: 0%

Cc1c(Oc2cnc(C(=O)N3CC(O)(C(C)C)C3)cn2)ccc2c1B(O)OC2
survival at 11 mg/kg [28]: 20%
